PRMT1 inh: PRMT1 methyltransferase inhibitors, primary screen, biochemical, fluorescence polarization. 370,000 compounds, 1.3% hits. recombinant PRMT1, activity-based probe fluorescence polarization. inhibition, % at 2.79 µM. Protein arginine N-methyltransferase 1 (Homo sapiens), Q99873;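 active = inhibition above about 21% made by adding two undisclosed values, limit read from the data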
mABHD4 FP: ABHD4 inhibitors, primary screen, biochemical, fluorescence polarization, mouse; (Lyso)-N-acylphosphatidylethanolamine lipase (Mus musculus), Q8VD66; purified mABHD4, FP-Rh probe fluorescence polarization; inhibition, % at 8.92 µM; 370,000 compounds, 0.54% hits;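 active = inhibition exceeding the mean over every tested compound plus 3 SD, cut at about 30% in these data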;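 also: 0% = plate median of compound wells and 100% = S159A mutant with DMSO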
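System: mouse ABHD4 enzyme, wild type / Medium: HEPES pH 7.0, NaCl, Pluronic buffer / Reagent: FP-Rh activity-based fluorescent probe / Control set: S159A mutant high control, sample median low control / Detection: fluorescence polarization with parallel and perpendicular emission, 525/598 nm / Schedule: 45 min + 60 min at 25 °C / Compound dosing: 8.92 µM, single dose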
PAD4 FP inh: human PAD4 inhibitors, primary screen, biochemical, fluorescence polarization, 1536-well format; Protein-arginine deiminase type-4 (Homo sapiens), Q9UM07; recombinant PAD4, RCA probe fluorescence polarization; inhibition, % at 6.36 µM; 330,000 compounds, 0.41% hits; AID 485272, 2010;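 active = percent inhibition above a cutoff equal to the mean of all tested compounds plus 3 SD, cut at about 15% in these data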;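 also: 0% = PAD4 with RCA probe and DMSO and 100% = probe without PAD4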
Target sequence (Q9UM07 whole entry, looked up): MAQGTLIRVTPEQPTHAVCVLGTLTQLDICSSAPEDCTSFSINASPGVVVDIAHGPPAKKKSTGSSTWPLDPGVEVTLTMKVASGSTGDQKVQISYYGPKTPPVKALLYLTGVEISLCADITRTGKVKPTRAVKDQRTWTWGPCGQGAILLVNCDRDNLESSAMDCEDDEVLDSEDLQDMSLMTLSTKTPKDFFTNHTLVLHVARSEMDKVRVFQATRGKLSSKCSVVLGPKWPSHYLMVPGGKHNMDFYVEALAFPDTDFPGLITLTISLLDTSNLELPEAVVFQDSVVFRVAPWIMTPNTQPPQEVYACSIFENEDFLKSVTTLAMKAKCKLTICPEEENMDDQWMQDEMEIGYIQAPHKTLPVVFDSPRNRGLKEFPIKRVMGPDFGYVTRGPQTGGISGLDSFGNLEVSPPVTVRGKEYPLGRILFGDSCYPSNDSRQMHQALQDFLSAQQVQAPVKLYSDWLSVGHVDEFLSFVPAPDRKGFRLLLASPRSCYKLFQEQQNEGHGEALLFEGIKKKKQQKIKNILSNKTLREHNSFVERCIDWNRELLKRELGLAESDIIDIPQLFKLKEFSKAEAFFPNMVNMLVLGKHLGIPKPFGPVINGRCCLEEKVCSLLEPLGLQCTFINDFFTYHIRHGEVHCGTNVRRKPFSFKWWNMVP
TCR CD3 inh: inhibitors of human TCR-CD3 interaction, primary screen, biochemical, fluorescence, TAMRA-labeled TCR probe; T-cell receptor (TCR); inhibition, % at 9.4 µM; 360,000 compounds, 0.37% hits; AID 651800, 2012; in the data active = inhibition above about 19%;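 also: recombinant mutant TCR 2C K166C tagged with TAMRA read by polarization; 0% = receptor in buffer alone and 100% = receptor with positive control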
HTRA1 inh: HTRA1 serine protease inhibitors, primary screen, biochemical, fluorescence polarization, HTS. Q92743. recombinant HTRA1, FP-rhodamine activity-based probe. inhibition, % at 5.96 µM. 340,000 compounds, 0.5% hits; in the data active = inhibition above about 36%;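 also: 0% = enzyme with DMSO and 100% = wells lacking enzyme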
SIAE inh: human SIAE inhibitors, primary screen, biochemical, fluorescence polarization, FP-Rh probe, 1536-well HTS. inhibition, % at 9.66 µM. SIAE FP-Rh probe binding. 370,000 compounds, 0.69% hits. Sialate O-acetylesterase (Homo sapiens), Q9HAT2;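 active = inhibition above a cutoff: mean of compounds within the control limits plus 3 SD of those, cut at about 17% in these data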;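 also: 0% = plate median of compound wells and 100% = probe without SIAE protein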
SIAE inh conf: human SIAE inhibitors, retest, confirmation, biochemical, fluorescence polarization, FP-Rh probe, triplicate; inhibition, % at 9.66 µM; shares compounds with SIAE inh; SIAE FP-Rh activity-based probe; 2,300 compounds, 13% hits;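 active = mean inhibition of the replicates above the hit cutoff set in the primary screen, cut at about 17% in these data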;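 also: 0% = SIAE with DMSO and probe and 100% = probe without SIAE; inhibitors lower polarization as more probe stays unbound to SIAE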
Numbers without * were called inactive; x = not tested or not shown. A selection: hits, their analogues and other compounds. The true share with any hit is near 2.9%.

SMILES | PRMT1 inh | mABHD4 FP | PAD4 FP inh | TCR CD3 inh | HTRA1 inh | SIAE inh | SIAE inh conf
Cc1ccc(N(Cc2ccc(C(=O)NCC3CCCO3)cc2)S(C)(=O)=O)cc1C (centres undefined) | -3 | -4 | -1 | 7 | -4 | 20* | 2
N#C/C(=C/c1cccc(O)c1)C(=O)NCc1ccc(Cl)cc1 | -1 | -1 | 0 | -4 | -1 | 1 | x
Nc1ccc(-c2nc3ccc(N)cc3[nH]2)cc1 | 1 | 15 | -2 | -9 | 10 | 25* | 8
COc1cc(/C=N\NC(=O)c2ccc(-c3ccccc3)cc2)cc(OC)c1OC(C)=O | 0 | 2 | x | 1 | -19 | 23* | 2
COC(=O)c1sc(N/N=C/c2ccc(C(C)C)cc2)nc1C | -2 | 4 | -2 | 6 | 8 | 23* | 7
c1ccc(OCCNc2nc(NCC3CC3)nc3cc(-c4ccccc4)sc23)cc1 | -2 | 15 | x | 2 | x | 22* | 21*
COc1cc(OC)cc(C(=O)Oc2ccc(/C=N/Nc3nc4ccccc4s3)cc2OC)c1 | 3 | 7 | -3 | 0 | -12 | 19* | 17*
Cc1cc(N/N=C/c2c(O)ccc3ccccc23)nc(-c2ccccc2O)n1 | -2 | 9 | 3 | 1 | -3 | 21* | -7
CCCNS(=O)(=O)c1cccc(C(=O)NNC(=O)c2cc(C)oc2C)c1 | 0 | 2 | 2 | -6 | 2 | 17* | -6
CCCCOC(=O)c1ccc(NC(=O)CSC2=Nc3ccccc3C3CC=NN23)cc1 (centres undefined) | 14 | -5 | 1 | 2 | 3 | -31 | x
CCOc1ccccc1OCCC(=O)NNC(=O)Cn1nc(C)cc1C | -2 | 6 | -1 | 1 | 3 | 17* | 4
Cc1nc2ccc(S(=O)(=O)NCC(=O)NCc3ccccc3Cl)cc2s1 | 1 | 0 | x | x | x | 3 | x
Cc1cccc(Cc2ncc(C(F)(F)F)cc2Cl)c1 | -3 | -1 | 0 | 4 | -2 | 19* | 7
C/C(=N\Nc1nc2ccccc2[nH]1)c1cc2ccccc2o1 | -3 | 29 | -5 | -4 | 8 | 24* | 16
COc1cc(/C=N/Nc2nc3ccccc3s2)ccc1OC(=O)c1ccccc1F | -1 | 5 | -2 | -1 | -2 | 21* | -11
CN(C)c1ccc(CNCC2CCCO2)cc1 (centres undefined) | 1 | -3 | -3 | 2 | 3 | 18* | -2
COC(=O)[C@]12C[C@H](CC(=O)NCc3cccc(C(F)(F)F)c3)C(=O)N(Cc3cccc4ccccc34)C1=C[C@H](C(C)(C)C)O[C@@H]2C | 2 | -10 | x | x | x | -2 | x
COC(=O)C1CN(C2CCCC2)CCS(=O)(=O)N1Cc1ccc(F)cc1 (centres undefined) | -6 | -4 | x | x | x | -1 | x
Cc1ccccc1OCC(=O)N/N=C/c1ccc([N+](=O)[O-])o1 | 9 | 28 | -8 | 3 | 14 | 6 | x
O=C1CC2c3cc(Br)ccc3CCN2C(=O)CN1Cc1ccccc1 (centres undefined) | 2 | 1 | x | -1 | x | -2 | x
COC(=O)C1CCN(C(=O)c2ccc(OC)c(S(=O)(=O)N3CCCc4ccccc43)c2)CC1 | 1 | -1 | -5 | 4 | -1 | -4 | x
CCn1c(SCC(=O)Nc2ccccc2)nc2ccccc2c1=O | 0 | 0 | 1 | 2 | -7 | 17* | 4
COCc1[nH]nc2c1C(c1ccccc1)NC2=O (centres undefined) | 0 | 3 | x | -2 | x | 0 | x
CC(C)(C)c1ccc(-c2nnc(SCC(=O)c3ccc4ccccc4c3)n2-c2ccc(Cl)cc2)cc1 | 9 | 0 | x | x | x | -3 | x
CCN1Cc2nnn(Cc3ccccc3)c2-c2cc(F)ccc2S1(=O)=O | -2 | -9 | x | x | x | -1 | x
SMILES | PRMT1 inh | mABHD4 FP | PAD4 FP inh | TCR CD3 inh | HTRA1 inh | SIAE inh | SIAE inh conf
CCOc1ccc(NC(=O)Nc2cc(-c3ccccc3)sc2C(=O)OC)cc1 | -3 | 3 | 5 | 8 | 0 | 29* | -5
Cc1c(C)n(CCc2ccccc2)c2ncnc(NCCCO)c12 | 1 | -4 | 4 | 6 | -10 | 18* | 5
Nc1ccc(C2=Nc3cccc4cccc(c34)N2)cc1 | -2 | -3 | x | 5 | 19 | 24* | 4
COc1ccc(NC(=S)Nc2cccc(C(C)=O)c2)cc1OC | 10 | 22 | -8 | 5 | 10 | 11 | x
CCN(CC(=O)Nc1c(C(=O)OC)[nH]c2ccc(Cl)cc12)c1ccc2c(c1)OCO2 | 8 | 22 | -1 | -2 | 13 | 21* | 13
O=C1/C(=C/c2ccc(Cl)cc2)SC(=S)N1CCC(=O)N1CCCCC1CCO (centres undefined) | 1 | -5 | -38 | 9 | -29 | 0 | x
Cn1c(SCC(=O)c2ccc3c(c2)OCO3)nnc1-c1ccccn1 | -1 | 0 | -4 | 1 | -4 | 25* | 1
COc1cccc(C2C3=C(CCCC3=O)Nc3[nH]n(-c4ccccc4)c(=O)c32)c1 (centres undefined) | -4 | -4 | -8 | 8 | 6 | 19* | 1
Cc1cc(C)nc(N2CCC(C(=O)N(C)CCc3ccccc3)CC2)n1 | 5 | -11 | x | x | x | 1 | x
NC(=Nc1cccc(F)c1)NC(=O)OCc1ccccc1 | 3 | 0 | x | x | x | -4 | x
CCOC(=O)N/N=C/c1cn(Cc2ccc(Cl)cc2)c2ccccc12 | -1 | -2 | 3 | 3 | -9 | 18* | -4
Cc1cccc2nc(-c3ccccc3)c(-c3ccc(CN4CCC5(CC4)CNc4ccccc45)cc3)nc12 | -5 | 12 | x | 1 | x | 3 | x
O=C(O)C1CC=CCC1C(=O)N1CCN(c2nc(-c3ccccc3)c3ccccc3n2)CC1 (centres undefined) | -2 | 10 | 5 | 1 | -19 | 3 | x
O=C(NCCCN1CCOCC1)c1cc(-c2cccs2)on1 | -1 | -1 | 0 | 2 | 1 | 21* | 6
Cc1ccc(C2(C)NC(=O)N(CC(=O)Nc3ccc(N4CCOCC4)cc3N3CCOCC3)C2=O)cc1 (centres undefined) | -1 | -3 | 1 | 4 | -1 | 19* | 1
COC[C@@H](OC(C)=O)[C@H]1OCc2ccccc2[C@@H]1/C=C/c1ccccc1 | -2 | 0 | x | x | x | 3 | x
O=C1CC(N2CCOCC2)C(=O)N1Cc1ccc(N2CCCC2=O)cc1 (centres undefined) | 14 | -16 | -4 | -10 | 6 | -6 | x
Cc1ccc(-n2[nH]c(C)c(C=Nc3ccc4[nH]c(=O)[nH]c4c3)c2=O)cc1 | 3 | 1 | -1 | -4 | 14 | 23* | 3
Cc1cc(C(=O)CSc2nnnn2-c2ccccc2)c(C)n1CC1CCCO1 (centres undefined) | -2 | 1 | -4 | 3 | -1 | 0 | x
